According to ChEMBL document CHEMBL1150779, “Triazolopyrimidine-based dihydroorotate dehydrogenase inhibitors with potent and selective activity against the malaria parasite Plasmodium falciparum” (J Med Chem, 2008):
pEC50, pIC50: −log10 of the molar value.

Columns and labels:
[1] = target: T1, Dihydroorotate dehydrogenase (Plasmodium falciparum, UniProt Q54A96); test: Inhibition of Plasmodium falciparum DHODH assessed as reduction of 2,6-dichloroindophenol by stopped flow spectroscopy
T1 sequence (Q54A96 whole entry): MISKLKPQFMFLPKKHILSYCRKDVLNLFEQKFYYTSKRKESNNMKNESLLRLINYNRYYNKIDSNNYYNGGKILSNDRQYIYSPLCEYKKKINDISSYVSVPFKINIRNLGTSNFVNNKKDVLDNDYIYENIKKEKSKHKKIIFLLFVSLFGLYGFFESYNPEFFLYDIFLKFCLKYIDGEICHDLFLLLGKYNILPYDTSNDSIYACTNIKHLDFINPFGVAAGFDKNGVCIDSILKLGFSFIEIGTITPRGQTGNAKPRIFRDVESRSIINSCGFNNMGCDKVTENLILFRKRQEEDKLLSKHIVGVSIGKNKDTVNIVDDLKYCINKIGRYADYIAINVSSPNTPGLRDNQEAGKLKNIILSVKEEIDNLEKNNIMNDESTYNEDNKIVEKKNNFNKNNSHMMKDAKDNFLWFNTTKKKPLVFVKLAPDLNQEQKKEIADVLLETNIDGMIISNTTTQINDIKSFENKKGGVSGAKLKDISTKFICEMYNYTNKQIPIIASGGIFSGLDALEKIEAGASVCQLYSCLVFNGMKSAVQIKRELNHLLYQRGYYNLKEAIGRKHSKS
In short: (§1)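 Truncated soluble enzyme expressed in E. coli. Steady-state assay: DCIP (0.12 mM) reduction at 600 nm, 5–10 nM enzyme, 0.2 mM L-dihydroorotate, 0.02 mM CoQD, in 100 mM HEPES pH 8.0, 150 mM NaCl, 10% glycerol, 0.1% Triton, 20°C.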

Plasmodium falciparum [2] = test: Antiplasmodial activity against Plasmodium falciparum 3D7 in erythrocytes as [3H]hypoxanthine uptake; assay type: functional, organism-based
In short: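 Parasites grown in RPMI-1640 with 20% human type A+ plasma and 2% (w/v) red blood cells; drug-treated infected erythrocytes assayed for [3H]-hypoxanthine uptake. Triplicate points over a range of inhibitor concentrations; EC50 from fit of % proliferation to a Hill-type equation; reported values average at least 2 independent experiments.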

[3] = target: Dihydroorotate dehydrogenase (quinone), mitochondrial (Homo sapiens, UniProt Q02127); test: Inhibition of human DHODH assessed as reduction of 2,6-dichloroindophenol by stopped flow spectroscopy
Chain of Dihydroorotate dehydrogenase (quinone), mitochondrial (Q02127 whole entry): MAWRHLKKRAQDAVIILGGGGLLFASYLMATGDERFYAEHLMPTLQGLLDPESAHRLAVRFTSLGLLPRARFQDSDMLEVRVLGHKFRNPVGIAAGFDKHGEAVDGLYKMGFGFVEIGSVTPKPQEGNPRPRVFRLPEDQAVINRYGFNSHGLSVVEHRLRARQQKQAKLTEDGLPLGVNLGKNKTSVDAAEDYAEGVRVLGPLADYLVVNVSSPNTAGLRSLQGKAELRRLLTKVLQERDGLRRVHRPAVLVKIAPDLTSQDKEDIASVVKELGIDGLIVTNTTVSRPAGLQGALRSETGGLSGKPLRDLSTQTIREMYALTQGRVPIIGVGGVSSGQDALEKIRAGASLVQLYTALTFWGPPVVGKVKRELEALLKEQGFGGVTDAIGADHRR
In short: as §1, with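 “20°C. CoQ-independent oxidase background subtracted; triplicate points per concentration; IC50 from curve fit, ≥2 experiments.” for “20°C.”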

L1210 = test: Cytotoxicity against mouse L1210 cells
Plasmodium falciparum [4] = test: Antiplasmodial activity against Plasmodium falciparum D6 in erythrocytes as [3H]hypoxanthine uptake; details: D6, 3 h
Plasmodium falciparum [5] = test: Antiplasmodial activity against Plasmodium falciparum FCR3 in erythrocytes as [3H]hypoxanthine uptake; details: FCR3, 3 h
Plasmodium falciparum [6] = test: Antiplasmodial activity against Plasmodium falciparum HB3 in erythrocytes as [3H]hypoxanthine uptake; details: HB3, 3 h
Plasmodium falciparum [7] = test: Antiplasmodial activity against Plasmodium falciparum Dd2 in erythrocytes as [3H]hypoxanthine uptake; details: Dd2, 3 h
Plasmodium falciparum [8] = test: Antiplasmodial activity against Plasmodium falciparum K1 in erythrocytes as [3H]hypoxanthine uptake; details: K1, 3 h

Row | SMILES | pIC50 [1] | pIC50 (Plasmodium falciparum [2]) | pIC50 [3] | pEC50 (L1210) | pEC50 (Plasmodium falciparum [4]) | pEC50 (Plasmodium falciparum [5]) | pEC50 (Plasmodium falciparum [6]) | pEC50 (Plasmodium falciparum [7]) | pEC50 (Plasmodium falciparum [8])
1 | Cc1cc(N(C)c2ccc3ccccc3c2)n2ncnc2n1 | 5.52 | 4.80 | < 3.70 |  |  |  |  |  | 
2 | Cc1cc(Nc2ccc3cc4ccccc4cc3c2)n2ncnc2n1 | 7.25 | 6.72 | < 3.70 |  |  |  |  |  | 
3 | Cc1cc(Nc2cnc3ccccc3c2)n2ncnc2n1 | 5.77 | 5.80 | < 3.70 |  |  |  |  |  | 
4 | Cc1cc(Nc2ccc(C(N)=O)cc2)n2ncnc2n1 | < 3.70 | < 4.30 | < 3.70 |  |  |  |  |  | 
5 | Cc1cc(Nc2ccc3ncccc3c2)n2ncnc2n1 | 5.92 | 5.66 | < 3.70 |  |  |  |  |  | 
6 | Cc1cc(Nc2cc3ccccc3cc2O)n2ncnc2n1 | 6.48 | 5.77 | < 3.70 |  |  |  |  |  | 
7 | Cc1nc2ncnn2c(Nc2ccc3ccccc3c2)c1C | 6.80 | 6.26 | < 3.70 |  |  |  |  |  | 
8 | CCc1cc(Nc2ccc3ccccc3c2)n2ncnc2n1 | 6.72 | 6.51 | < 3.70 |  |  |  |  |  | 
9 | Cc1cc(Nc2ccc3ccccc3c2)n2ncnc2n1 |  | 7.10 | < 3.70 | < 5.00 | 7.24 | 6.74 | 7.00 | 6.85 | 6.85
10 | Cc1cc(Nc2ccccc2)n2ncnc2n1 | < 4.00 | < 4.00 | < 3.70 |  |  |  |  |  | 
11 | FC(F)(F)c1cc(Nc2ccc3ccccc3c2)n2ncnc2n1 | 6.68 | 5.48 | < 3.70 |  |  |  |  |  | 
12 | Cc1cc(Nc2ccc3c(=O)cc(C)oc3c2)n2ncnc2n1 | 5.70 | 6.39 | < 3.70 |  |  |  |  |  | 
13 | Cc1cc(Nc2cccc3ccccc23)n2ncnc2n1 | 4.35 | 5.36 | < 3.70 |  |  |  |  |  | 
14 | Cc1cc(N(Cc2ccccc2)c2ccc3ccccc3c2)n2ncnc2n1 | 4.03 | 4.46 | < 3.70 |  |  |  |  |  | 
